Starred links: 1 amine or outer side, 2 acyl side, 3 side chain; linkers in the order of their positions; H or OH if unused. Groups on a side chain read outwards from the residue. No end group written: not given here. *: point of attachment. γGlu = O=C(O)[C@H](CCC(=O)[*:2])N[*:1]; Palmitoyl = CCCCCCCCCCCCCCCC(=O)*
Key:
[1] = test system: participants with overweight or obesity and type 2 diabetes; test: Phase 2b study: glycemic control; assay type: in vivo, human; conditions: on metformin, LS mean (95% CI), ANCOVA, LOCF
[2] = test system: participants with overweight or obesity and type 2 diabetes; test: Phase 2b study: anti-drug antibodies and exposure; assay type: in vivo, human
Method in brief: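 Dosing started at 100 µg and rose weekly by 100 µg. Anti-drug antibodies, a secondary end point, were measured in all treated participants by a high-sensitivity assay. Titers were split at 80 and related to trough drug concentrations.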

[3] = test system: participants with overweight or obesity and type 2 diabetes; test: Phase 2b study: safety; assay type: in vivo, human
[4] = test system: participants with overweight or obesity and type 2 diabetes; test: Phase 2b study: body weight; assay type: in vivo, human; conditions: for Percent change in body weight from baseline to week 14: LS mean (95% CI), ANCOVA, LOCF; for Weight loss, placebo-adjusted change from baseline: week 54
[5] = test system: participants with overweight or obesity and type 2 diabetes; test: Phase 2b study: hepatic parameters; assay type: in vivo, human; conditions: LS mean (95% CI); for Percent change from baseline in GGT levels: after 54 weeks, ad hoc
[6] = cited from earlier work; for Reduction of mean body weight: head-to-head phase 2 trial of semaglutide with liraglutide
[7] = cotadutide 100 µg s.c. once daily
[8] = cotadutide 200 µg s.c. once daily
[9] = cotadutide 300 µg s.c. once daily
[10] = liraglutide 1.8 mg s.c. once daily

## Cotadutide
[1]; [7]
  Change from baseline to week 14 in HbA1c levels: –1.11 [–1.30, –0.93]
[1]; [8]
  Change from baseline to week 14 in HbA1c levels: –1.32 [–1.44, –1.21]
[1]; [9]
  Change from baseline to week 14 in HbA1c levels: –1.26 [–1.38, –1.14]
[2]; cotadutide-treated participants, all doses, high-sensitivity assay
  Anti-drug antibody (ADA) incidence: 60.8%
[2]; cotadutide, trough concentrations higher at titer >80
  Impact of ADA titer above 80 on pharmacokinetics, relative to population average: approximately twofold
[3]; all tested doses of cotadutide, all P = 0.001 to P = 0.006
  Pulse rate versus placebo: Increases in pulse rates
[3]; [9]
  Systolic blood pressure: reduction in systolic blood pressure
[3]; cotadutide treatment, ad hoc
  Rate pressure product: no notable changes in rate pressure product
[4]; [7]
  Percent change in body weight from baseline to week 14: –2.98 [–3.87, –2.09] %
[4]; [8]
  Percent change in body weight from baseline to week 14: –3.67 [–4.22, –3.13] %
[4]; [9]
  Percent change in body weight from baseline to week 14: –5.01 [–5.57, –4.45] %
  Weight loss, placebo-adjusted change from baseline: –4.34%
[5]; [7]
  Percent change in fatty liver index, change from baseline: –8.08 [–10.62, –5.54] %
  Percent change from baseline in GGT levels: –10.54 [–26.75, 5.68] %
[5]; [8]
  Percent change in fatty liver index, change from baseline: –6.73 [–8.29, –5.17] %
[5]; [9]
  Percent change in fatty liver index, change from baseline: –8.18 [–9.79, –6.57] %
  Percent change from baseline in GGT levels: –12.17 [–22.45, –1.90] %

## Liraglutide: GLP-1 receptor monoagonist, open-label active comparator 1.8 mg (HAEGTFTSDVSSYLEGQAAK([γGlu-Palmitoyl])EFIAWLVRGRG; chains of the INN, looked up) [reference compound]
[6]
  Reduction of mean body weight: 7.8%
[6]; phase 2 and phase 3 clinical trials
  Reduction of body weight: 6–8%
[4]; liraglutide 1.8 mg s.c. once daily, open-label
  Percent change in body weight from baseline to week 14: –3.44 [–4.20, –2.68] %
[4]; [10]
  Weight loss, placebo-adjusted change from baseline: –2.65%
[5]; [10]
  Percent change from baseline in GGT levels: –10.54 [–24.41, 3.33] %

## semaglutide
[6]
  Reduction of mean body weight: 6.0–13.8%
